Measured values taken from ChEMBL document CHEMBL1140071, “A new synthetic access to furo[3,2-f]chromene analogues of an antimycobacterial” (2008).
≈ marks a conversion by molar mass, not a printed value.

Experiments:
[1] = system: Mycolicibacterium smegmatis; experiment: Antimycobacterial activity against Mycobacterium smegmatis mc2 155 after 48 hrs by microdilution resazurin assay; type: functional; details: str. MC2 155, 48 h
In short: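 M. smegmatis mc²155 inoculum grown in Dubos medium with 10% ADC. Twofold serial drug dilutions (from 500 to 0.9) in Dubos medium, from 50 mg/mL DMSO stocks. DMSO and isoniazid controls. Sealed plates at 37 °C for 48 h, then 0.01% resazurin added for another 24 h at 37 °C. MIC is the lowest concentration preventing the blue-to-pink change.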

[2] = system: Mycobacterium tuberculosis; experiment: Antimycobacterial activity against Mycobacterium tuberculosis H37Rv after 6 days by microdilution resazurin assay; type: functional; details: 144 h
In short: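 Inoculum of virulent M. tuberculosis H37Rv grown in Dubos broth plus 10% ADC. Compounds from 50 mg/mL DMSO stocks, serially diluted twofold in Dubos medium (500 down to 0.9), with DMSO and isoniazid controls. Incubated 6 days at 37 °C, then 0.01% resazurin for 24 h more. MIC read as the lowest concentration without the blue-to-pink shift.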

Row | SMILES | MIC95 [1] [µg/mL] | MIC95 [2] [µg/mL]
1 | CC1(C)C=Cc2c(ccc3oc4c(c23)CCCC4)O1 | > 500 | 120 (≈ 472 µM)
2 | CC1(C)C=Cc2c(ccc3oc4ccccc4c23)O1 | 10 (≈ 40 µM) | 10 (≈ 40 µM)
3 | CC1(C)CCc2c(ccc3oc4ccccc4c23)O1 | 10 (≈ 39.6 µM) | 10 (≈ 39.6 µM)
4 | CC1(C)CCc2c(ccc3oc(-c4cccnc4)cc23)O1 | 6.2 (≈ 22.2 µM) | 10 (≈ 35.8 µM)
5 | Cc1c(-c2ccncc2)oc2ccc3c(c12)C=CC(C)(C)O3 | 6.2 (≈ 21.3 µM) | 3 (≈ 10.3 µM)
6 | Oc1ccc2oc(-c3ccccc3)cc2c1 | 8 (≈ 38.1 µM) | 125 (≈ 595 µM)
7 | Oc1ccc2oc(-c3ccncc3)cc2c1 | > 50 | > 10
8 | C#CC(C)(C)Oc1ccc2oc(-c3ccncc3)cc2c1 | 25 (≈ 90.1 µM) | 16 (≈ 57.7 µM)
9 | CC1(C)C=Cc2c(ccc3c2C2CCCOC2O3)O1 (centres undefined) | 125 (≈ 484 µM) | 250 (≈ 968 µM)
10 | CC1(C)C=Cc2c(ccc3oc(-c4cccc(Br)n4)cc23)O1 | > 50 | > 10
11 | CN(C)CCCNc1ccc(-c2cc3c4c(ccc3o2)OC(C)(C)C=C4)cn1 | 12.5 (≈ 33.1 µM) | 10 (≈ 26.5 µM)
12 | CC(=O)OCCCc1coc2ccc3c(c12)C=CC(C)(C)O3 | > 500 | > 500
13 | CC1(C)C=Cc2c(ccc3occ(CCCO)c23)O1 | 62 (≈ 240 µM) | 125 (≈ 484 µM)
14 | O=Cc1c(O)ccc2c1C1CCCOC1O2 (centres undefined) | > 125 | 125 (≈ 568 µM)
15 | CC1(C)CCc2c(ccc3oc(-c4ccccn4)cc23)O1 | 25 (≈ 89.5 µM) | 10 (≈ 35.8 µM)
16 | Cc1c(-c2ccncc2)oc2ccc(O)cc12 | > 50 | > 10
17 | CC1(C)C=Cc2c(ccc3oc(-c4ccncc4)cc23)O1 | 3 (≈ 10.8 µM) | 2.5 (≈ 9.01 µM)
18 | CN(C)CCCNc1cccc(-c2cc3c4c(ccc3o2)OC(C)(C)C=C4)n1 | 12.5 (≈ 33.1 µM) | 10 (≈ 26.5 µM)
19 | CC1(C)C=Cc2c(ccc3oc(-c4ccccc4)cc23)O1 | > 500 | 32 (≈ 116 µM)
20 | CC1(C)C=Cc2c(ccc3oc(-c4ccc(Br)nc4)cc23)O1 | > 50 | > 10
21 | Cc1cc2c3c(ccc2o1)OC(C)(C)C=C3 | > 500 | > 500
22 | NNC(=O)c1ccncc1 [ISONIAZID] | 12 (≈ 87.5 µM) | 0.1 (≈ 0.729 µM)
